Measurements reported in ChEMBL document CHEMBL3632536, “Novel Fluorinated 8-Hydroxyquinoline Based Metal Ionophores for Exploring the Metal Hypothesis of Alzheimer's Disease” (ACS Med Chem Lett, 2015).
Active and inactive are the calls of the source. The rule behind the calls is not given here.

Key:
SH-SY5Y [1] = assay: Ionophoric activity in human SH-SY5Y cells assessed as increase in cellular Zn uptake at 20 uM after 6 hrs by ICP-MS analysis relative to vehicle-treated control; assay type: functional
In short: (§1)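 SH-SY5Y neuronal cells exposed to each compound at 20 μM for 6 h. Cellular Zn, Cu and Fe content then determined by ICP-MS and compared with untreated control level.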

[2] = Reversal of Zn-induced human soluble amyloid beta (1 to 42) aggregation after 30 mins by bis-ANS-based fluorometric analysis
In short: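 Soluble Aβ oligomer aggregation monitored fluorometrically with bis-ANS.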

SH-SY5Y [3] = assay: Ionophoric activity in human SH-SY5Y cells assessed as increase in cellular Fe uptake at 20 uM after 6 hrs by ICP-MS analysis relative to vehicle-treated control; assay type: functional, cell-based; in short: as §1
SH-SY5Y [4] = assay: Ionophoric activity in human SH-SY5Y cells assessed as increase in cellular Cu uptake at 20 uM after 6 hrs by ICP-MS analysis relative to vehicle-treated control; assay type: functional; in short: as §1

Row | Structure (SMILES) | fold change (FC) (SH-SY5Y [1]) | EC50 [2] [µM] | Activity (SH-SY5Y [3]) | fold change (FC) (SH-SY5Y [4]) | Activity (SH-SY5Y [4]) | Activity (SH-SY5Y [1])
1 | CN(Cc1cn(CCCCF)nn1)Cc1ccc2c(Cl)cc(Cl)c(O)c2n1 | >2 | 2.8 | inactive | – | – | –
2 | Oc1c(Cl)cc(Cl)c2ccc(COCCF)nc12 | – | 2.4 | inactive | – | – | –
3 | Oc1c(Cl)cc(F)c2cccnc12 | >2 | 5.2 | – | 6 | – | –
4 | Oc1c(Cl)cc(Cl)c2ccc(COCCCCF)nc12 | – | 2 | inactive | – | Active | –
5 | Oc1cccc2cc[nH]c12 | – | – | inactive | – | – | inactive
6 | Oc1c(F)ccc2cccnc12 | – | – | inactive | – | Active | inactive
7 | COc1cccc2ccc(Cl)nc12 | – | – | inactive | – | – | inactive
8 | Oc1ccc(F)c2cccnc12 | – | – | inactive | – | Active | inactive
9 | Oc1c(F)cc(Br)c2cccnc12 | – | 3.5 | – | – | – | –
10 | CN(Cc1cn(CCF)nn1)Cc1ccc2c(Cl)cc(Cl)c(O)c2n1 | >2 | 2.3 | inactive | – | – | –
11 | Oc1cc(F)cc2cccnc12 | – | – | inactive | – | Active | inactive
12 | Oc1c(F)cc(Cl)c2cccnc12 | – | 4.9 | – | – | – | –
13 | Oc1cccc2ccc(F)nc12 | – | > 120 | inactive | – | inactive | inactive
14 | Oc1cccc2cc(F)cnc12 | – | – | inactive | – | Active | inactive
15 | Oc1c(Br)cc(F)c2cccnc12 | >2 | 3.7 | – | 6 | – | –
16 | CN(C)Cc1ccc2c(Cl)cc(Cl)c(O)c2n1 | – | 2 | – | – | Active | Active
17 | Oc1cccc2nccnc12 | – | – | inactive | – | – | inactive
18 | CN(Cc1cn(CCCF)nn1)Cc1ccc2c(Cl)cc(Cl)c(O)c2n1 | >2 | 4.5 | inactive | – | – | –
19 | Oc1c(F)cc(I)c2cccnc12 | – | 2.3 | – | – | – | –
20 | Oc1c(I)cc(Cl)c2cccnc12 [CLIOQUINOL] | – | 1.8 | – | – | Active | Active
21 | Oc1c(I)cc(F)c2cccnc12 | >2 | 2.5 | – | 6 | – | –
22 | Oc1ccccc1/N=C/c1ccc(F)cc1 | – | 15.4 | inactive | – | – | inactive
23 | Oc1cccc2cccnc12 | – | – | inactive | – | Active | inactive
